CHO parental Ca: ATP-evoked calcium signal inhibitors, parental CHO, primary screen, counter-screen for OX1R antagonist project, cell-based, fluorescence, Fluo-8 calcium dye; parental CHO-K1, ATP-induced calcium, Fluo-8 fluorescence; inhibition, % at 5.6 µM; actives 0.63% (n = 330,000);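 active = inhibition above that plate's mean sample inhibition plus 3 SD, cut at about 26% in these data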;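 note: 0% = ATP-challenged DMSO wells and 100% = DMSO wells without ATP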
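Material: Parental CHO cells | Reagent: ATP | Compound dosing: Single nominal dose of 5.6 µM per compound | Detection: Intracellular calcium via Fluo-8 no-wash fluorescent dye | Read-out: % inhibition of ATP-induced calcium mobilization | Benchmarks: Low control ATP plus DMSO, high control DMSO only | Replicates: Singlicate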
OX1R antag-1: antagonists of human orexin 1 receptor (OX1R); Orexin/Hypocretin receptor type 1 (Homo sapiens), O43613; OX1R-expressing cells, FRET antagonist read-out; inhibition, % at 6.6 µM; actives 1.8% (n = 330,000); AID 485270, 2010; in the data active = inhibition mostly above about 38%, no sharp cut-off; inactive = mostly below about 40%;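 note: 0% = agonist challenge alone and 100% = reference antagonist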
TAAR1 ag: human TAAR1 agonists, primary screen, Fluo-8 calcium fluorescence, CHO RD-HGA16 cells. Trace amine-associated receptor 1 (Homo sapiens), Q96RJ0. vehicle wells 0%, saturating PEA agonist 100%. activation, % at 3 µM. actives 0.99% (n = 360,000);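 active = activation above the mean activation of all test compounds in the run plus 3 SD, cut at about 38% in these data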
Target sequence (Q96RJ0 whole entry, looked up): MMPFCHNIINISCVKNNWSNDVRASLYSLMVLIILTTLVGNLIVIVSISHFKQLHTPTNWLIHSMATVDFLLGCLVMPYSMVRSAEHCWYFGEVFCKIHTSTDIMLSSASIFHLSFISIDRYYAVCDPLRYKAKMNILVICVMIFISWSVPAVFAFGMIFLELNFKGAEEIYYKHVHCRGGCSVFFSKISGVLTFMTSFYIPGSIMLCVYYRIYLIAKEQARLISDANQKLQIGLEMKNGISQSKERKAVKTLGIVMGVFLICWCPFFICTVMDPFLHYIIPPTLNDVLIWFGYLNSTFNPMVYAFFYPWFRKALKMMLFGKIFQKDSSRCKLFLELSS
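Repeats: no replicates (n 1) | Material: CHO-derived RD-HGA16 cells with stable Gα16 and human TAAR1 | Technique: Kinetic Fluo-8 calcium fluorescence | Schedule: 17-24 h seeding, 75 min 37 °C dye, 30 min RT | Evaluation: % activation from peak over basal fluorescence ratio, DMSO-to-PEA scaled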
TAAR1 antagonist: human TAAR1 antagonists, primary screen, Fluo-8 calcium fluorescence, CHO RD-HGA16 cells; antagonist; Trace amine-associated receptor 1 (Homo sapiens), Q96RJ0; inhibition, % at 3 µM; actives 1.5% (n = 360,000); AID 624466, 2012;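 active = inhibition above a per-plate cutoff, the mean inhibition of test compounds on that plate plus 3 SD, cut at about 49% in these data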;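 note: 0% = DMSO plus EC80 beta-PEA response and 100% = DMSO alone without agonist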
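Test system: RD-HGA16 CHO cells with stable hTAAR1 and Gα16 / Probe or stimulus: EC80 β-phenethylamine stimulus / Times: seeding 17-24 h prior, 75-min 37 °C, 30-min RT dye loading / Detection: Fluo-8 calcium-sensitive fluorescence / Read-out basis: % inhibition scaled between DMSO and EC80 PEA controls / Repeats: singlicate, one well per test compound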
OX1R antag-2: OX1R (HCRTR1) antagonists, primary screen, fluorescence, CHO/OX1R cells, Fluo-8 calcium, orexin A. Orexin/Hypocretin receptor type 1 (Homo sapiens), O43613. Fluo-8 calcium fluorescence. inhibition, % at 5 µM. actives 0.43% (n = 330,000);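 active = inhibition above its plate's threshold, mean inhibition of all tested compounds on the plate plus 3 SD, cut at about 37% in these data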;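 note: 0% = orexin A challenge wells and 100% = SB-334867-A antagonist wells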
GPR7 antag: GPR7 receptor antagonists, primary screen, cell-based, fluorescence, single concentration; GPR7-expressing cells, fluorescence antagonist assay; inhibition, % at 4.4 µM; actives 1.1% (n = 290,000); in the data active = inhibition above about 16%, passing the limit was not always enough;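 note: cells stimulated with the agonist NPW; 0% = agonist with vehicle and 100% = vehicle without agonist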
* marks the source's active call; other numbers are inactive results; nt = no result shown. A selection: hits, their analogues and other compounds. The true share with any hit is near 4.6%.

SMILES	CHO parental Ca	OX1R antag-1	TAAR1 ag	TAAR1 antagonist	OX1R antag-2	GPR7 antag
Cc1cc(N=Nc2ccccc2C(=O)O)c(C)c(C)c1O	6	50*	0	-27	-3	-5
CCn1c2ccccc2c2cc(CNCc3ccc(OC)cc3OC)ccc21	-13	22	46*	3	16	29*
COc1ccc(Cn2c(C)c(CC(=O)Nc3ccc(Oc4cccnc4)c(C)c3)c3ccccc32)cc1	nt	nt	-1	23	nt	nt
CCOC(=O)c1c(NC(=O)CN2CCN(C(=O)c3ccco3)CC2)sc2c1CCCC2	60*	15	8	9	70*	0
Nc1cc(S(=O)(=O)Nc2ccc(Cl)cc2)ccc1N1CCOCC1	36*	15	21	8	34	10
COc1ccc(Cn2nnnc2CN(Cc2cc3cccc(C)c3[nH]c2=O)C2CCCC2)cc1	-21	33	14	49	-27	-11
Fc1ccc(-[n+]2nc(Nc3ccccc3)sc2-c2c3ccccc3cc3ccccc23)cc1	11	25	46*	25	-21	17
CCOCC(=O)Nc1c(C(=O)Nc2ccccc2OC)oc2ccccc12	-8	1	5	9	-3	8
FC(F)Oc1ccc(C2=Nn3c(nnc3-c3ccccc3Cl)SC2)cc1OCC1CC1	-22	13	2	5	-10	nt
CCNC(=O)O/N=C1\CCCCC1c1ccc([N+](=O)[O-])cc1[N+](=O)[O-] (configuration not stated)	-3	46*	2	-6	-16	0
COc1cc2c(cc1OC)C(O)=CC(=O)C2=O	nt	nt	-1	-1	nt	nt
Cc1cccc2cc3c(N)c(C(=O)Nc4ccc(N5CCOCC5)cc4)sc3nc12	0	15	5	8	10	-10
COC(=O)c1ccc(/C=N/OCC(=O)NCCc2ccc(OC)c(OC)c2)cc1	-14	45*	20	-8	2	-4
COc1ccccc1C(=O)N1CCN(C(=O)[C@H]2O[C@@H](n3cnc(C(N)=O)n3)[C@H](O)[C@@H]2O)CC1	nt	nt	1	-7	nt	nt
Cc1nn(S(=O)(=O)c2cccs2)c(C)c1Sc1ccccc1	nt	nt	nt	nt	nt	-6
CCCCNC(=O)C(NC(=O)c1ccc(C)cc1)C(=O)c1ccccc1 (configuration not stated)	nt	nt	-2	-26	nt	nt
CCOCCCNC(=O)C1CCC(CNS(=O)(=O)c2cccc3nsnc23)CC1 (configuration not stated)	-7	53*	7	7	-12	-7
COc1ccc(NC(=O)Nc2cccc3c2O[C@H](CN(C)C(=O)Nc2ccc(OC)cc2)[C@@H](C)CN([C@H](C)CO)C3=O)cc1	-6	9	17	56*	-12	nt
CCc1ccc(N2C=C(C(=O)OC)C(c3cccc4ccccc34)C(C#N)=C2N)cc1 (configuration not stated)	nt	nt	12	1	nt	nt
CCC(O)(CC)C(=O)N=Nc1c(O)[nH]c2ccccc12	-13	23	1	2	-2	-1
Cc1ccccc1-n1sc2cc(F)ccc2c1=O	35*	27	44*	40	13	-11
NC(=O)c1c(NC(=O)c2ccc(F)cc2Cl)sc2c1CCC2	-16	44*	-3	-4	-16	-11
COc1ccc(C2c3[nH]c4ccccc4c3CCN2Cc2cccn2-c2ncccn2)cc1C (configuration not stated)	-33	26	1	1	-22	30*
COC(=O)[C@]12C[C@H](CC(=O)NCc3cccc(C(F)(F)F)c3)C(=O)N(Cc3ccccc3)C1=C[C@H](C(C)(C)C)O[C@@H]2C	nt	nt	-2	-15	nt	nt
CCn1c(N2CCN(S(=O)(=O)c3ccc(OC)cc3)CC2)nc2ccccc21	5	7	34	49*	-3	-5
CCOc1ccc2c(c1)C(=O)C(=O)N2CC1COc2ccccc2O1 (configuration not stated)	-7	-8	-2	2	-8	25
Cc1nn(Cc2ccccc2)c(C)c1NC(=O)c1ccc([N+](=O)[O-])cc1[N+](=O)[O-]	-3	45*	3	7	-13	3

High-throughput results from PubChem.
